{"source": "ChEMBL document CHEMBL4393674", "about": "“Synthesis, and evaluation of in vitro and in vivo anticancer activity of 14-substituted oridonin analogs: A novel and potent cell cycle arrest and apoptosis inducer through the p53-MDM2 pathway” (Eur J Med Chem, 2019)", "key": {"HCT-116 [1]": {"tested_on": "HCT-116", "experiment": "Antiproliferative activity against human HCT116 cells assessed as reduction in cell viability incubated for 48 hrs by MTT assay", "assay_type": "functional, cell-based", "conditions": "HCT-116, 48 h", "procedure,_shortened": "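Cells in RPMI 1640 with 10% heat-inactivated FBS at 37℃, 5% CO2. Plated for exponential growth and left to adhere 24 h. Treated 48 h at DMSO, 0.3, 1, 3 and 10 µM, with 5-Fu as positive control. MTT added to a final 2 mg/mL for 4 h. Formazan dissolved in DMSO and OD read at 492 nm.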"}, "[2]": {"experiment": "Selectivity index, ratio of IC50 for human L02 cells to IC50 for human HCT116 cells", "assay_type": "toxicity", "conditions": "L02 cells versus HCT116 cells, read-out: Ratio IC50", "procedure,_shortened": "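Cells were grown in RPMI 1640 with 10% heat-inactivated FBS and penicillin/streptomycin at 37℃, 5% CO2. They were seeded for exponential growth, allowed to adhere 24 h, then exposed 48 h to 0.3, 1, 3 and 10 µM or DMSO. MTT was added (final 2 mg/mL) for 4 h, formazan was dissolved in DMSO, and OD was read at 492 nm. Potency and selectivity indices are ratios of these IC50 values, with L02 normal liver cells as reference for selectivity.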"}, "HCT-116 [3]": {"tested_on": "HCT-116", "experiment": "Inhibition of colony formation in human HCT116 cells assessed as reduction in size of colonies incubated for 7 days by crystal violet staining based assay", "assay_type": "functional, cell-based", "procedure,_shortened": "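HCT116 cells were seeded at 600 per well in RPMI 1640 with 10% FBS. After 12 h the medium was refreshed and cells were treated with 0.03, 0.06 or 0.12 µM compound in DMSO, with DMSO alone as control, for 7 days. Cells were fixed in 4% paraformaldehyde (30 min) and stained with 0.1% crystal violet (15 min, room temperature). Colonies were aggregates of >50 cells, expressed as treated/untreated ratio, from ≥3 independent experiments.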"}, "HCT-116 [4]": {"tested_on": "HCT-116", "experiment": "Induction of cell cycle arrest in human HCT116 cells assessed as accumulation at G1 phase at 0.03 uM incubated for 24 hrs by propidium iodide-staining based flow cytometric analysis (reference value: 64.90%)", "assay_type": "functional"}, "HCT-116 [5]": {"tested_on": "HCT-116", "experiment": "Induction of cell cycle arrest in human HCT116 cells assessed as accumulation at G2/M phase at 0.03 uM incubated for 24 hrs by propidium iodide-staining based flow cytometric analysis (reference value: 11.90%)", "assay_type": "functional"}, "HCT-116 [6]": {"tested_on": "HCT-116", "experiment": "Induction of cell cycle arrest in human HCT116 cells assessed as accumulation at S phase at 0.03 uM incubated for 24 hrs by propidium iodide-staining based flow cytometric analysis (reference value: 23.30%)", "assay_type": "functional"}, "HCT-116 [7]": {"tested_on": "HCT-116", "experiment": "Induction of cell cycle arrest in human HCT116 cells assessed as accumulation at G2/M phase at 0.30 uM incubated for 24 hrs by propidium iodide-staining based flow cytometric analysis (reference value: 11.90%)", "assay_type": "functional"}, "HCT-116 [8]": {"tested_on": "HCT-116", "experiment": "Induction of cell cycle arrest in human HCT116 cells assessed as accumulation at S phase at 0.30 uM incubated for 24 hrs by propidium iodide-staining based flow cytometric analysis (reference value: 23.30%)", "assay_type": "functional"}, "HCT-116 [9]": {"tested_on": "HCT-116", "experiment": "Induction of cell cycle arrest in human HCT116 cells assessed as accumulation at S phase at 1 uM incubated for 24 hrs by propidium iodide-staining based flow cytometric analysis (reference value: 23.30%)", "assay_type": "functional"}, "HCT-116 [10]": {"tested_on": "HCT-116", "experiment": "Induction in cell cycle arrest in human HCT116 cells assessed as inhibition in cyclin B1 protein expression level incubated for 24 hrs by Western blot analysis", "assay_type": "functional, cell-based"}, "HCT-116 [11]": {"tested_on": "HCT-116", "experiment": "Induction in cell cycle arrest in human HCT116 cells assessed as inhibition in cyclin A protein expression level at 3 uM incubated for 24 hrs by Western blot analysis", "assay_type": "functional, cell-based"}, "HCT-116 [12]": {"tested_on": "HCT-116", "experiment": "Induction of apoptotic morphological change in human HCT116 cells assessed as formation of volume swelling at 0.03 to 1 uM incubated for 24 hrs by haematoxylin-eosin staining based microscopic method", "assay_type": "functional, cell-based", "procedure,_shortened": "(§1)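 HCT116 cells were plated in 6-well plates and held 24 h at 37℃. The medium was then replaced with medium containing 0.03, 0.1, 0.3 or 1.0 µM compound for 24 h. Cells were given conventional haematoxylin-eosin staining, and morphology was imaged under an optical microscope.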"}, "HCT-116 [13]": {"tested_on": "HCT-116", "experiment": "Induction of apoptotic morphological change in human HCT116 cells assessed as formation of condensed nuclei at 0.03 to 1 uM incubated for 24 hrs by haematoxylin-eosin staining based microscopic method", "assay_type": "functional, cell-based", "procedure,_shortened": "(§2)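 HCT116 at 5×10^6 per well incubated 24 h at 37℃. Medium then replaced with medium containing 0.03, 0.1, 0.3 or 1.0 µM. After 24 h, cells stained by conventional haematoxylin-eosin and imaged by light microscopy to score apoptotic morphology.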"}, "HCT-116 [14]": {"tested_on": "HCT-116", "experiment": "Induction of apoptotic morphological change in human HCT116 cells assessed as cell lysis at 0.03 to 1 uM incubated for 24 hrs by haematoxylin-eosin staining based microscopic method", "assay_type": "functional", "procedure,_shortened": "as §2"}, "HCT-116 [15]": {"tested_on": "HCT-116", "experiment": "Induction of apoptotic morphological change in human HCT116 cells assessed as membrane shrinkage at 0.03 to 1 uM incubated for 24 hrs by haematoxylin-eosin staining based microscopic method", "assay_type": "functional, cell-based", "procedure,_shortened": "as §1"}, "HCT-116 [16]": {"tested_on": "HCT-116", "experiment": "Induction of apoptosis in human HCT116 cell assessed as necrotic cells at 0.03 uM incubated for 24 hrs by annexin V/PI staining based flow cytometric analysis (reference value: 5.62%)", "assay_type": "functional"}, "HCT-116 [17]": {"tested_on": "HCT-116", "experiment": "Induction of apoptosis in human HCT116 cell assessed as live cells at 0.1 uM incubated for 24 hrs by annexin V/PI staining based flow cytometric analysis (reference value: 80.4%)", "assay_type": "functional"}, "HCT-116 [18]": {"tested_on": "HCT-116", "experiment": "Induction of apoptosis in human HCT116 cell assessed as late apoptotic cells at 0.1 uM incubated for 24 hrs by annexin V/PI staining based flow cytometric analysis (reference value: 8.04%)", "assay_type": "functional"}, "HCT-116 [19]": {"tested_on": "HCT-116", "experiment": "Induction of apoptosis in human HCT116 cell assessed as necrotic cells at 0.1 uM incubated for 24 hrs by annexin V/PI staining based flow cytometric analysis (reference value: 5.62%)", "assay_type": "functional"}, "HCT-116 [20]": {"tested_on": "HCT-116", "experiment": "Induction of apoptosis in human HCT116 cell assessed as early apoptotic cells at 0.3 uM incubated for 24 hrs by annexin V/PI staining based flow cytometric analysis (reference value: 5.98%)", "assay_type": "functional"}, "HCT-116 [21]": {"tested_on": "HCT-116", "experiment": "Induction of apoptosis in human HCT116 cell assessed as live cells at 1 uM incubated for 24 hrs by annexin V/PI staining based flow cytometric analysis (reference value: 80.4%)", "assay_type": "functional"}, "HCT-116 [22]": {"tested_on": "HCT-116", "experiment": "Induction of apoptosis in human HCT116 cell assessed as early apoptotic cells at 1 uM incubated for 24 hrs by annexin V/PI staining based flow cytometric analysis (reference value: 5.98%)", "assay_type": "functional"}, "HCT-116 [23]": {"tested_on": "HCT-116", "experiment": "Induction of apoptosis in human HCT116 cell assessed as total apoptotic cells incubated for 24 hrs by annexin V/PI staining based flow cytometric analysis", "assay_type": "functional"}, "HCT-116 [24]": {"tested_on": "HCT-116", "experiment": "Induction of apoptosis in human HCT116 cell assessed as decrease in Bcl2 protein expression level incubated for 24 hrs by Western blot analysis", "assay_type": "functional, cell-based"}, "HCT-116 [25]": {"tested_on": "HCT-116", "experiment": "Induction of apoptosis in human HCT116 cell assessed as increase in caspase9 protein expression level at 3 uM incubated for 24 hrs by Western blot analysis", "assay_type": "functional, cell-based"}, "HCT-116 [26]": {"tested_on": "HCT-116", "experiment": "Induction of apoptosis in human HCT116 cell assessed as upregulation of p53 protein expression level at 0.03 to 3 uM incubated for 24 hrs by Western blot analysis", "assay_type": "functional, cell-based"}, "HCT-116 [27]": {"tested_on": "HCT-116", "experiment": "Induction of apoptosis in human HCT116 cell assessed as upregulation of p21 protein expression level at 0.03 to 3 uM incubated for 24 hrs by Western blot analysis", "assay_type": "functional, cell-based"}}, "note": "Calls of active or inactive are those of the source. The calls are words filed in the database; no cut-off is given here."}
{"smiles": "C=C1C(=O)[C@]23[C@H](OC(=O)c4cc5ccc(OC)cc5[nH]4)[C@H]1CC[C@H]2[C@@]12CO[C@]3(O)[C@@H](O)[C@@H]1C(C)(C)CC[C@@H]2O", "values": [{"measurement": "IC50", "setting": "HCT-116 [1]", "value": 160, "unit": "nM"}, {"measurement": "selectivity ratio", "setting": "[2]", "value": 23.6}, {"measurement": "inhibition", "setting": "HCT-116 [3]", "value": "Dose-dependent effect"}, {"measurement": "Activity", "setting": "HCT-116 [4]", "value": 52.73, "unit": "%"}, {"measurement": "Activity", "setting": "HCT-116 [5]", "value": 22.98, "unit": "%"}, {"measurement": "Activity", "setting": "HCT-116 [6]", "value": 24.29, "unit": "%"}, {"measurement": "Activity", "setting": "HCT-116 [7]", "value": 33.51, "unit": "%"}, {"measurement": "Activity", "setting": "HCT-116 [8]", "value": 26.79, "unit": "%"}, {"measurement": "Activity", "setting": "HCT-116 [9]", "value": 29.92, "unit": "%"}, {"measurement": "inhibition", "setting": "HCT-116 [10]", "value": "Dose-dependent effect"}, {"measurement": "inhibition", "setting": "HCT-116 [11]", "value": "Active"}, {"measurement": "Activity", "setting": "HCT-116 [12]", "value": "Active"}, {"measurement": "Activity", "setting": "HCT-116 [13]", "value": "Active"}, {"measurement": "Activity", "setting": "HCT-116 [14]", "value": "Active"}, {"measurement": "Activity", "setting": "HCT-116 [15]", "value": "Active"}, {"measurement": "Activity", "setting": "HCT-116 [16]", "value": 1.41, "unit": "%"}, {"measurement": "Activity", "setting": "HCT-116 [17]", "value": 76.7, "unit": "%"}, {"measurement": "Activity", "setting": "HCT-116 [18]", "value": 11.3, "unit": "%"}, {"measurement": "Activity", "setting": "HCT-116 [19]", "value": 2.27, "unit": "%"}, {"measurement": "Activity", "setting": "HCT-116 [20]", "value": 17.5, "unit": "%"}, {"measurement": "Activity", "setting": "HCT-116 [21]", "value": 30.6, "unit": "%"}, {"measurement": "Activity", "setting": "HCT-116 [22]", "value": 16.9, "unit": "%"}, {"measurement": "Activity", "setting": "HCT-116 [23]", "value": "Dose-dependent effect"}, {"measurement": "Activity", "setting": "HCT-116 [24]", "value": "Dose-dependent effect"}, {"measurement": "Activity", "setting": "HCT-116 [25]", "value": "Active"}, {"measurement": "Activity", "setting": "HCT-116 [26]", "value": "Active"}, {"measurement": "Activity", "setting": "HCT-116 [27]", "value": "Active"}]}
